# Results filed as inconclusive are left out. Active and inactive are the calls of the source.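 Rule for the calls: active = every replicate test active, meaning falling signal with half-maximal potency at most ten times the top valid dose; inconclusive = replicate test calls disagree with each other; inactive = every replicate test inactive, including signal rising instead.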
# Target: S. pyogenes UMAA2166, streptokinase activity in supernatant, OD405, 6 h
# Assay: S. pyogenes streptokinase expression inhibitors, potency, dose response, OD405 absorbance, dry powder, set 3 (AID 504351)
# Conditions: not given
# How it was run: (§1)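 Assay system: group A Streptococcus cultures; quantity: bacteria seeded at OD600 of 0.015; times: 6 h compound exposure of cultures at 37 °C; dosing: serial compound dilutions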
row,SMILES,AC50 [µM]
1,CCCOc1ccc(-c2nc(OC(C)C)c3ccccc3n2)cc1,37.5
2,O=C(Nc1ccc(Sc2ccccc2)cc1)c1ccccc1Cl,44.4
3,Cc1ccc(C(=O)n2c3ccccc3c3ccncc32)cc1,40.9
4,CCCOc1ccc(-c2nc(NC)c3ccccc3n2)cc1,31.6

# Target: not listed separately
# Assay: as above
# Conditions: S. pyogenes UMAA2166, streptokinase activity in supernatant, OD405, 6 h; at 50 µM (top of the series)
# How it was run: as §1
row,SMILES,"activity change, negative = inhibition"
1,O=c1[nH]c(-c2ccc(Cl)cc2)nc2ccccc12,inactive
2,COc1ccc(S(=O)(=O)c2ccc(NC(=O)c3ccccc3Cl)cc2C#N)cc1,inactive
3,COc1ccc(Sc2ccc(N)cc2C#N)cc1,inactive
4,COc1nc(-c2ccc(Cl)cc2)nc2ccccc12,inactive
5,COc1ccc(Sc2ccc(NC(=O)c3ccccc3Cl)cc2C#N)cc1,inactive
6,CCCOc1ccc(-c2nc(Oc3ccc(F)cc3)c3ccccc3n2)cc1,inactive
7,Cc1ccc(NC(=O)n2c3ccccc3c3ccccc32)cc1,inactive
8,COc1ccc(Sc2ccc(N(C(=O)c3ccccc3Cl)C(=O)c3ccccc3Cl)cc2C#N)cc1,inactive
9,CCCOc1ccc(-c2nc(Oc3ccc(C)cc3)c3ccccc3n2)cc1,inactive
10,CC(C)Oc1ccc(-c2nc3ccccc3c(=O)[nH]2)cc1,inactive
11,CCCOc1ccc(-c2nc(N(C)C)c3ccccc3n2)cc1,inactive
12,O=c1[nH]c(-c2cccc(Cl)c2)nc2ccccc12,inactive
13,COc1ccc(Sc2ccc(NC(=O)c3ccccc3OC)cc2C#N)cc1,inactive
14,COc1ccc(Sc2ccc(NCc3ccccc3Cl)cc2C#N)cc1,inactive
15,COc1ccc2c(c1)c1cc(OC)ccc1n2C(=O)c1ccc(C)cc1,inactive
16,COc1nc(-c2cccc(F)c2)nc2ccccc12,inactive
17,COc1cccc(-c2nc(OC)c3ccccc3n2)c1,inactive
18,O=c1[nH]c(-c2cccc(F)c2)nc2ccccc12,inactive

row,SMILES,"activity change, negative = inhibition"
1,Cc1ccc(C(=O)n2ncc3ccccc32)cc1,inactive
2,CCCOc1ccc(-c2nc3ccccc3c(=O)[nH]2)cc1,inactive
3,COc1ccccc1C(=O)n1c2ccccc2c2ccccc21,inactive
4,CCCOc1ccc(-c2nc(OCCCOC)c3ccccc3n2)cc1,inactive
5,COc1ccc(Sc2ccc(NC(=O)c3ccc(C)cc3)cc2C#N)cc1,inactive
6,CCCOc1ccc(-c2nc(OC)c3ccccc3n2)cc1,inactive
7,COc1ccc(Sc2ccc(NC(=O)c3ccccc3Cl)cc2)cc1,inactive
8,COc1ccc(Sc2ccc(NC(=O)c3ccccc3C#N)cc2C#N)cc1,inactive
9,O=C(c1ccc(N2CCOCC2)cc1)n1c2ccccc2c2ccccc21,inactive
10,Cc1ccc(C(=O)n2c3ccccc3c3ccccc32)cn1,inactive
11,COc1ccc(C(=O)n2c3ccccc3c3ccccc32)cc1,inactive
12,O=C(c1cscn1)n1c2ccccc2c2ccccc21,inactive
13,COc1cccc(-c2nc3ccccc3c(=O)[nH]2)c1,inactive
14,CS(=O)(=O)c1ccc(NC(=O)c2ccccc2Cl)cc1,inactive
15,Cc1ccc(C(=O)n2c3ccccc3c3cccnc32)cc1,inactive
16,COc1nc(-c2cccc(Cl)c2)nc2ccccc12,inactive
17,COc1ccc(Sc2ccc(NC(=O)c3ccc(OC)cc3)cc2C#N)cc1,inactive
